PubChem BioAssay AID651999 (Sanford-Burnham Center for Chemical Genomics, 2013)
“And” between values parts separate entries of the source, which are not always exact repeats. Equal values may be shown once. Among all 360,000 compounds or so, about 1,400 (0.39%) were called active. The list comes from a sample in which actives are over-represented; it also holds similar structures and randomly drawn compounds. Values without a mark were called inactive.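 How the source made its calls: active means pattern-corrected inhibition above about 35%, with an unprinted fluorescence ratio check between 0.5 and 1.5 (limit read from the data, passing the limit was not always enough); inactive means the rest.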

These compounds were tested against COP9 signalosome complex subunit 5 (Homo sapiens) (UniProt Q92905) (assay: CSN5 deneddylase inhibitors on cullin-RING ligase – biochemical, fluorescence polarization, uHTS, primary screen (AID 651999;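 further: 0% = enzyme with substrate and 100% = substrate without enzyme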)). Settings: Purified CSN, SCF-Nedd8-OG deneddylation, at 12.5 µM, hits give high values.
COP9 signalosome complex subunit 5 (Homo sapiens), sequence (Q92905 whole entry, looked up, one chain of several): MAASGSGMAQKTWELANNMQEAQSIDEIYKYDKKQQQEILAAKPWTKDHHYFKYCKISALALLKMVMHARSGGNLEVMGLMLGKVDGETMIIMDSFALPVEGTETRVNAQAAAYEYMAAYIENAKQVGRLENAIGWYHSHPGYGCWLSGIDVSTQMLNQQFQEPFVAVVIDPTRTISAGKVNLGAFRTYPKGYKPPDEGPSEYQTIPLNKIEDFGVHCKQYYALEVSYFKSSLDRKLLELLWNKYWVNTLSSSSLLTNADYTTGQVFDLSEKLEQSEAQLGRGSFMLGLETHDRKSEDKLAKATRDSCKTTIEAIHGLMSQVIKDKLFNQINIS
In short: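 Assay system: Purified human Csn5 enzyme expressed in HEK293T cells | Amount: Enzyme 0.24 nM | Measured by: Fluorescence polarization readout | Medium: Tris/NaCl/DTT buffer, pH 7.5 | Compound dosing: One concentration, 12.5 µM, 0.25% DMSO | Times: 90 min incubation of compound, enzyme and substrate at room temperature | Control set: no-enzyme wells high, enzyme-with-substrate wells low | Read-out: % inhibition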
For `Cc1cc(O)c(Sc2ccccc2)c(=O)o1`, the inhibition was 0.39%. In the case of `CCCn1c(C)cc(-c2csc(NC(=O)CCc3nc4ccccc4c(=O)[nH]3)n2)c1C`, the inhibition is reported as 5.04%. `Cc1cc(C)c(S(=O)(=O)NCC(c2ccc3c(c2)OCO3)N2CCOCC2)c(C)c1` (stereo not given) was tested, and the inhibition was 4.99%. `O=C(Cc1ccccc1)Nc1c(C(=O)N2CCCCCC2)cnn1-c1ccccc1` gave an inhibition of -1.5%. Work on `CC(=O)N1CCN(S(=O)(=O)c2c(F)cc(F)c(Cl)c2F)CC1` yielded an inhibition of -5.22%. Work on `CC1=CC(=NNS(=O)(=O)c2ccc([N+](=O)[O-])cc2)CC(C)(C)C1` yielded an inhibition of 8.55%. `CC1O[C@H](OC2C(COC3OC(CO)C(O)[C@H](O)C3O)OC(OC3CC[C@]4(C)C(CC[C@@]5(C)[C@@H]4C=C[C@]46OC[C@@]7(CCC(C)(C)C[C@H]74)C(O)C[C@@]56C)C3(C)C)C(O)C2O)C(O)C(O)C1O` (stereo not given in full) was tested, and the inhibition was -2.09%. With `CCCNC(=O)c1ccc(N2CCC3(CC2)CC(c2cccc(Br)c2)=NO3)c(NC(=O)c2ccco2)c1` the inhibition was -1.32%. In the case of `COc1cc(CN(C)Cc2nc3cc(C(F)(F)F)ccc3c(=O)[nH]2)ccc1OC(F)F`, the inhibition is reported as 5.3%. `C=CCc1ccc(OCCOc2cccc(/C=N/n3cnnc3)c2)c(OC)c1` gave an inhibition of 0.99%. Work on `O=C(NCc1ccccc1)C1=C[C@@H](c2ccc(C(F)(F)F)cc2)C[C@@H](OCc2ccc(CO)cc2)O1` yielded an inhibition of 4.14%. `O=C(NCc1ccncc1)C(=O)NCc1ccco1` was tested, and the inhibition was -6.34%. `CCCCC(c1nnnn1CS(=O)(=O)c1ccc(C)cc1)N1CCC(C(N)=O)CC1` (stereo not given) was tested, and the inhibition was -2.76%. Compound `Cc1ccn(CCC(=O)N2c3ccccc3CC2C)n1` (stereo not given) has an inhibition of 0.86%. With `Cc1noc(NS(=O)(=O)c2ccc(N3CC(O)=C(c4ccccc4)C3=N)cc2)c1C` the inhibition was 2.49%. `CCOc1ccc(NC(=O)CN(C)CC(=O)NC(C)c2ccccc2)cc1OCC` (stereo not given) gave an inhibition of 2.1%. With `CCOC(=O)C1CCN(C(=O)CC2C(=O)N(Cc3ccccc3)C(C)c3nc4ccccc4n32)CC1` (stereo not given) the inhibition was 4.78%. `CCOc1cc(CNn2c(C)nnc2SCC(=O)NC(C)(C)C)ccc1OCC(=O)NC(C)(C)C` was tested, and the inhibition was 2.06%. Compound `O=C(Nc1cccnc1)c1cc2cc(Br)ccc2oc1=O` has an inhibition of 5.43%. `CC1(C2CC2)NC(=O)N(CC(=O)N2CCN(c3ccccc3F)CC2)C1=O` (stereo not given) was tested, and the inhibition was -0.85%. `O=C(C1CCN(C2CCN(Cc3ccc4cc(F)ccc4n3)CC2)CC1)N1CCCC1` was tested, and the inhibition was 1%. `CCN(/N=C/c1ccc(N(C)C)cc1)c1nc2ccccc2[nH]1` showed an inhibition of -1.85%. Work on `CC1(C)O[C@H]2CC(=O)OCC23[C@H]2CC[C@@]4(C)[C@H](c5ccoc5)OC(=O)[C@H]5O[C@]54[C@]2(C)C(=O)C[C@@H]13` (stereo not given in full) yielded an inhibition of -1.16%. `COC(=O)c1ccc(CN2CCN(CCCc3ccccc3)C(CCO)C2)cc1` (stereo not given) showed an inhibition of -2.91%. With `CC(=O)NCCn1c(SCC(=O)Nc2ccc(C)cc2)nc2ccccc2c1=O` the inhibition was -2.03%. `COc1ccc(CN2CN(C3CCCC3)CSC2=S)cc1` gave an inhibition of -9.41%. With `CN(C(=O)COc1nnc(-c2cccs2)c(-c2cccs2)n1)c1ccccc1` the inhibition was 4.69%. In the case of `Cc1cc(O)c(C(=O)/C=C/c2c(F)c(F)c(F)c(F)c2F)c(=O)o1`, the inhibition is reported as 43.9% (active). `Cc1cccc(NS(=O)(=O)c2cccc(C(=O)NNC(=O)c3ccccc3O)c2)c1` gave an inhibition of -6.82%. Compound `COC(=O)c1c(-c2cccs2)csc1NC(=O)CSc1ncnc2sc(C)c(C)c12` has an inhibition of -5.37%. Compound `CC1CCN(S(=O)(=O)c2ccc(S(=O)(=O)NCc3ccco3)cc2)CC1` has an inhibition of 0.01%. Compound `CC1(C)C2CCC1(CS(=O)(=O)NCCc1c[nH]c3ccccc13)C(=O)C2` (stereo not given) has an inhibition of -3.93%. `Cc1cc(Br)cn2c(Cc3ccsc3)c(-c3ccc(C#N)cc3)nc12` was tested, and the inhibition was 77.2% (active). With `Cc1cc(C(=O)CCC(=O)NNC(=O)c2ccccc2O)c(C)s1` the inhibition was 36.4% (active). `O=C(N/N=C/c1ccc(Cl)cc1)c1nc2ccc([N+](=O)[O-])cc2c(=O)[nH]1` was tested, and the inhibition was 56.7% (active). `O=C(Nc1cc2c3c(c1)C1CCCC1CN3CC1CCCC21)c1ccc([N+](=O)[O-])cc1` (stereo not given) showed an inhibition of -4.37%. Compound `O=C(O[C@H]1[C@H](Cc2ccccc2)NS(=O)(=O)[C@H]2C[C@@H]3C=C[C@]12O3)c1ccc([N+](=O)[O-])cc1` has an inhibition of 0.94%. `CC1CC(C)CN(S(=O)(=O)c2cccc3nonc23)C1` (stereo not given) was tested, and the inhibition was 0.47%. `CCN(CC)C(=O)CSc1nnc(-c2ccc(S(=O)(=O)NCc3ccccc3Cl)cc2)o1` gave an inhibition of -2.99%. In the case of `COc1cc(C=NC2CCCCC2)ccc1O`, the inhibition is reported as 4.95%. `Cn1c(=O)[nH]c2c(c(C(=O)O)nn2C)c1=O` showed an inhibition of -1.75%. In the case of `Cc1cc(F)ccc1S(=O)(=O)Nc1ncnc2scc(-c3ccc(F)cc3)c12`, the inhibition is reported as 0.77%. `O=C(COc1ccc2c(C(F)(F)F)cc(=O)oc2c1)Nc1ccc2c(c1)OCCO2` was tested, and the inhibition was 187% (active). For `CCOC(=O)c1cc(NC(=O)c2ccc(Cl)cc2)c(=O)oc1-c1ccccc1`, the inhibition was -2.25%. In the case of `CCc1ccccc1OCC(=O)Nc1ccc2c(c1)OCCO2`, the inhibition is reported as 1.42%. With `N#C/C(=C\C1=C(N2CCOCC2)C(=C\c2ccccc2)/CC1)C(=O)Nc1ccccc1F` the inhibition was 59.9% (active). Compound `O=C(CC[C@H]1O[C@@H](n2ccc(=O)[nH]c2=O)[C@H](O)[C@@H]1O)N[C@H](Cc1ccccc1)C(=O)NCc1ccco1` has an inhibition of -1.91%. `COc1ccc(NC(=O)CSc2nc3ccccc3c(=O)n2C)cc1` was tested, and the inhibition was 81.7% (active). For `Cn1ccnc1-c1nnn(-c2ccc(F)cc2)n1`, the inhibition was -1.15%. Work on `COc1ccc(C2COC(=O)C2=N)c(NC(=O)c2ccccc2)c1` (stereo not given) yielded an inhibition of -4.82%. Work on `C/C(=N/NS(=O)(=O)c1ccccc1)c1ccc(NC(=O)C(F)(F)F)cc1` yielded an inhibition of -3.71%. Compound `CCC(C)N1C(=O)S/C(=C/c2ccc(Sc3nc4ccccc4[nH]3)o2)C1=O` (stereo not given) has an inhibition of 4.54%. With `COc1cc(/C=C(\C#N)c2nc3c(s2)CC(C)CC3)ccc1O` (stereo not given) the inhibition was 82% (active). `Cc1c(C(=O)NCCN2C(=O)S/C(=C\c3cccs3)C2=O)cccc1[N+](=O)[O-]` was tested, and the inhibition was -3.22%. `Cc1ccc(OCC(=O)Oc2ccccc2[N+](=O)[O-])cc1` showed an inhibition of 1.14%. In the case of `COC(=O)c1cc(NC(=O)CC2C(=O)NCCN2C(=O)c2ccc(F)cc2)cc(C(=O)OC)c1` (stereo not given), the inhibition is reported as 0.24%. `O=C(O)CC/C(=N\NC(=O)c1ccc(F)cc1)c1ccc(Br)cc1` was tested, and the inhibition was 51.7% (active). `COc1ccccc1N1CCN(C(=O)C(=O)N/N=C/c2ccccc2F)CC1` was tested, and the inhibition was -1.85%. `CCc1nn(CCCN2CCN(c3cccc(Cl)c3)CC2)c(=O)n1CCOc1ccccc1` was tested, and the inhibition was -4.47% and -2.79%. Compound `COc1cccc(CN(C)CC(=O)Nc2sc3c(c2C#N)CCC3)c1` has an inhibition of 4.05%. With `Cc1nn(C)c(Cl)c1CN1CCC(Oc2ccc(C(=O)N3CCCC3)cc2)CC1` the inhibition was -0.97%. `CN1CCN(CCCNC(=O)c2ccc(/C=C3\Oc4ccccc4N(Cc4ccc(Cl)cc4)C3=O)cc2)CC1` was tested, and the inhibition was 119% (active). For `CNC(=O)/C(C#N)=C/c1c(F)cccc1Cl`, the inhibition was -0.2%. In the case of `COc1ccc(S(=O)(=O)N2CCN(CC(=O)N3c4ccccc4CC3C)CC2)cc1OC` (stereo not given), the inhibition is reported as 18.4%. `CCCC/C=C/c1cccc2nncn12` showed an inhibition of -1.69%. `CC1CCCN(C(=O)Cn2c(=O)oc3cc(S(=O)(=O)N4CCCCC4C)ccc32)C1` (stereo not given) showed an inhibition of -0.78%. `COc1ccc(OC)c(CNC(=O)CCc2nc(-c3cccs3)no2)c1` gave an inhibition of 2.31%. Compound `Cc1cccc(N2C(=O)SC(SC(=Nc3ccccc3)Nc3ccccc3)C2=O)c1` (stereo not given) has an inhibition of -2.12%. `CCC(=O)Nc1ccc2nn(-c3ccc(F)cc3)nc2c1` showed an inhibition of -3.58%. For `Cc1noc(C)c1S(=O)(=O)N(C)C[C@H]1Oc2ccc(NC(=O)C3CCCCC3)cc2C(=O)N([C@H](C)CO)C[C@@H]1C`, the inhibition was -5.26%. `Cc1cccc(C)c1NC(=O)C1CCCN1C(=O)OC(C)(C)C` (stereo not given) showed an inhibition of 1.38%. Compound `Cc1cc(NS(=O)(=O)c2ccc(NC(=O)c3cccc(OC(F)F)c3)cc2)nc(C)n1` has an inhibition of 2.76%. With `CN1CCNC(=O)C1CC(=O)N1CC=C(c2ccc(F)cc2)CC1` (stereo not given) the inhibition was -1.53%. For `CCN1/C(=C\c2ccc3ccccc3[n+]2CC)Sc2cc(C)ccc21`, the inhibition was 62.2% (active). `Cc1sc2ncnc(SCC(=O)NC3CCS(=O)(=O)C3)c2c1C` (stereo not given) gave an inhibition of -1.73%. `Cc1cc2nc(-c3ccc(Cl)cc3)c(Cc3cccc(F)c3)n2c(C)c1Br` gave an inhibition of 3.52%. In the case of `CC(NC(=O)C(=O)N/N=C/c1ccc(Cl)cc1)c1ccccc1` (stereo not given), the inhibition is reported as -2.35%. With `COc1ccc2[nH]c3c(C)c4cc[n+](C)cc4c(C)c3c2c1` the inhibition was 102% (active). In the case of `Cc1cc2nc(-c3ccc(F)cc3)c(Cc3ccsc3)n2c(C)c1Br`, the inhibition is reported as -4.07%. `NC(=O)c1c(NC(=O)CSc2nnc(-c3ccco3)n2N)sc2c1CCCC2` gave an inhibition of 10.7%. In the case of `CCCNC(=O)C1(C)CCCN(Cc2cccc(C(F)(F)F)c2)C1` (stereo not given), the inhibition is reported as 1.08%. `C[C@H](CO)N1C[C@H](C)[C@@H](CN(C)C(=O)c2cnccn2)Oc2ncc(Br)cc2C1=O` showed an inhibition of -0.87%. Work on `O=C(Nc1ccc(Br)cc1)c1cc(S(=O)(=O)Nc2ccccn2)ccc1Cl` yielded an inhibition of -4.77%. For `C#CCOCCOCCOCCNc1nc(N2CCN(C(=O)CCCCCCCCCCNC(=O)Cn3cc(CCCCCN)nn3)CC2)nc(N2CCN(C(=O)CCCCCCCCCCNC(=O)[C@H](CO)n3cc(CCCSC)nn3)CC2)n1`, the inhibition was 89% (active). Work on `O=C(C(=O)N1CCc2ccccc2C1)c1c[nH]c2ccccc12` yielded an inhibition of 3.61%. `C#CCOCCOCCOCCNc1nc(N2CCN(C(=O)C(Cc3ccc(O)cc3)n3cc(C(N)CC(C)C)nn3)CC2)nc(N2CCN(C(=O)C(Cc3ccc(O)cc3)n3cc(C(N)C(C)CC)nn3)CC2)n1` (stereo not given) was tested, and the inhibition was 0.38%. In the case of `CS(=O)(=O)c1ccc2c(c1)SC1=NC(=O)/C(=C/c3ccco3)C(=N)N12`, the inhibition is reported as 58.8% (active). In the case of `Cc1nc(SCC(=O)NC2CCCCC2C)c(C#N)c(C)c1C` (stereo not given), the inhibition is reported as 0.75%. `Cc1ccc(C(=O)O)cc1-c1ccc(/C=C2\SC(=O)N(CC(=O)Nc3ccc4c(c3)OCO4)C2=O)o1` was tested, and the inhibition was 102% (active). With `C=CCC1=C/C(=C\c2c(N)n3nc(CC(=O)N4CCOCC4)sc3nc2=O)C=C(OC)C1=O` the inhibition was 72.5% (active).
